FXN GAA850 act – activators of GAA850 frataxin (FXN) promoter | HEK293 lucGAA850 FXN promoter luciferase reporter, 24 h; percent of 10 µM SAHA response | activation, % at 6 µM | 360,000 compounds, 0.56% hits | AID 540364;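 active means activation above the average of all compounds screened plus 3 SD, cutoff fixed separately per campaign, cut at about 7.5% in these data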;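 further: 0% = DMSO wells and 100% = 10 µM SAHA wells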
T cell HTS – T cell immune modulation candidate; AID 2052; response (vesicle binding), % at 7 µM; 330,000 compounds, 0.068% hits; 2C CD8+ T cell-vesicle binding, flow cytometry; stronger effect = lower value;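 active means response, share of CD8 T cells binding vesicles, and their 90th percentile fluorescence all below set limits, cut at about 80% in these data, passing the limit was not always enough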;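 further: values below 100% mean blocked vesicle binding to the CD8+ T cells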
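Assay system: 2C TCR transgenic mouse naive CD8+ T cells, MACS-purified | Read-out: CD8+ gate FL2 mean fluorescence as % of same-row positive control | Signal: High-throughput flow cytometry with anti-B7-1 and anti-CD8 staining | Timing: Binding step 1.5 h, 37 °C, antibody labelling 20 min, ice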
NR2E3 ag-1 – human photoreceptor-specific nuclear receptor agonism | 360,000 compounds, 0.35% hits | CHO-S Gal4-NCOR/VP16-NR2E3 two-hybrid, luciferase | Q9Y5X4 | AID 602229 | inhibition of corepressor binding, % at 3.98 µM;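 active means inhibition above the mean of all tested compounds plus 3 SD, cut at about 70% in these data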;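 further: 0% = DMSO with NR2E3 transfected cells and 100% = cells lacking NR2E3 construct; higher means lower luciferase signal from less NR2E3 corepressor binding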
Target sequence (Q9Y5X4 whole entry, looked up, the tested form may be a part): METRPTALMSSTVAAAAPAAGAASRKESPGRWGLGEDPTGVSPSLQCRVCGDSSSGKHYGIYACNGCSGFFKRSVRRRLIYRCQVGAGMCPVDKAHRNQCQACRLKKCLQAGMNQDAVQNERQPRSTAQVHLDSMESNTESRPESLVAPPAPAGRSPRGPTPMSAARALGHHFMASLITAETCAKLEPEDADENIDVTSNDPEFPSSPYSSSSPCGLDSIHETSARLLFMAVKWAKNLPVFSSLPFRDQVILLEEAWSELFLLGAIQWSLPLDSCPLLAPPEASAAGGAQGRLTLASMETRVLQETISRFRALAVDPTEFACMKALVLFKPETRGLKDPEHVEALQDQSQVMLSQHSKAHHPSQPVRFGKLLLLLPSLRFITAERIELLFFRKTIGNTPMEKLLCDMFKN
Myeloid diff 2 – compounds promoting myeloid differentiation; ER-HoxA9 myeloid progenitors, lysozyme-GFP differentiation, flow cytometry; calls only at 10 µM; 360,000 compounds, 1% hits;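 active means normalized GFP-positive differentiation at or above the plate's own cutoff, the solvent-only control mean plus 3 SD; inconclusive means no clear call, values can overlap the other calls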;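 further: cells exposed to compound for four days before flow analysis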
NR2E3 ag-2 – activates human photoreceptor nuclear receptor NR2E3. 320,000 compounds, 0.12% hits. Q9Y5X4. inhibition of corepressor binding, % at 4.78 µM. GST-NR2E3/biotin-RetCOR TR-FRET, 1536-well. AID 2300;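 active means percent inhibition above the cutoff of mean plus 3 SD of all tested compounds, set per screening campaign, cut at about 20% in these data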;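 further: 0% = DMSO wells and 100% = biotin wells as full block of FRET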
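Format: 1536-well format; test system: GST-NR2E3 and biotin-RetCOR proteins; read-out basis: percent inhibition of TR-FRET ratio; timing: 5 h incubation at 4 °C; detection: time-resolved FRET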
An asterisk follows results filed as active; i = inactive; ? = inconclusive; nt = no result shown; + = active, no number. Compounds with a hit are over-represented: about 2% of the library has one in this group of screens.

SMILES	FXN GAA850 act	T cell HTS	NR2E3 ag-1	Myeloid diff 2	NR2E3 ag-2
Cc1nnc(-c2cccc(Br)c2)c2cn(-c3ccc(Br)cc3)nc12	-2.0	523.8	-5.0	i	-45.1
COc1cc([C@@H]2Oc3cc(C4Oc5cc(O)cc(O)c5C(=O)[C@H]4O)ccc3O[C@H]2CO)ccc1O (stereo not given in full)	-0.8	206.0	-18.7	i	-3.4
Cc1ccc(/C=C/C(=O)N2CCN(S(=O)(=O)c3c(C)c(C)cc(C)c3C)CC2)o1	3.4	363.9	7.8	i	1.0
O=C1NC(=O)C2(CCCCC2C2CCCCC2)N1 (stereo not given)	2.1	nt	-23.8	i	nt
Cc1ccc(CN(CC(=O)NCc2ccc3c(c2)OCO3)C(=O)c2csnn2)cc1	3.7	288.7	5.0	+	1.6
COc1ccc(CNC(=O)CSc2nnc3nc(C)cc(C)n23)cc1OC	-0.1	922.6	-28.8	+	0.6
NS(=O)(=O)c1ccc(NC2(C(=O)O)CCCC2)cc1	-1.4	186.9	-13.7	+	-3.9
CCOc1ccc(-c2cc(C(=O)NCc3cc(OC)cc(OC)c3)[nH]n2)c(C)c1	1.5	nt	14.0	i	nt
Cc1ccccc1-c1cc2nc(Oc3ccc4c(c3)OCO4)n(C)c(=O)c2s1	0.9	nt	0.8	i	nt
C=CCSc1nc(N)c(C#N)c(-c2ccc(C)cc2)c1C#N	4.2	340.9	-19.5	+	2.0
CC(C)(C)OC(=O)[C@H](Cc1ccccc1)NC(=O)c1[nH]cnc1C(=O)N[C@@H](Cc1ccccc1)C(=O)OCc1ccccc1	0.1	506.6	-4.4	i	3.2
O=C(Nc1ccccc1-c1nc2ccccc2[nH]1)c1ccc(N2C(=O)CCC2=O)cc1	-0.4	147.6	12.8	+	-3.6
Cn1cc(Cc2ccc(C(=O)N3CCCCC3)cn2)c2ccccc21	-0.7	nt	-3.3	i	nt
CC1=CC(=C(C#N)c2nc3ccccc3s2)C=C(C)N1c1ccc(F)cc1	1.0	271.1	-24.9	i	0.5
COc1cc2ccc(C(=O)O)cc2cc1OC	-2.2	nt	-31.6	i	nt
CCOC(=O)C1=NN2C(O)C3(C)CC(C(=O)OCC)=NN3C(O)C2(C)C1 (stereo not given)	1.6	nt	5.5	i	nt
CC(=O)c1c(C)n([O-])c2cc(F)c(F)cc2[n+]1=O	1.7	190.4	15.5	+	4.4
Cc1cc(C)n2c(NCc3ccccc3)c(-c3cc4ccccc4o3)nc2n1	nt	nt	-64.7	+	nt
COc1ccc(OC)c2sc(N(CCCN(C)C)C(=O)CCS(=O)(=O)c3ccccc3)nc12	30.8*	124.5	0.1	?	-0.7
O=C(NCc1cccnc1)/C(=C/c1ccc(-c2cccc(C(F)(F)F)c2)o1)NC(=O)c1ccccc1	-0.5	645.5	-20.5	i	0.9
CCN1C(=O)/C(=C/C=C2/SCCN2C)SC1=S	1.3	388.3	-105.5	i	-0.3
Cc1ccc(-n2c(SCC(=O)O)nc3sc4c(c3c2=O)CCCC4)cc1	0.1	234.8	-4.2	i	0.9
COc1cccc(-c2nn(C)c3sc(C(=O)N4CCN(c5ccccn5)CC4)cc23)c1	-3.3	763.4	3.5	+	-2.5
C/C(=N/NC(N)=S)c1cc2ccc(O)cc2oc1=O	0.4	623.5	-2.8	+	1.6
O=C(O)C1CCCN1S(=O)(=O)c1ccccc1 (stereo not given)	-2.0	595.5	22.5	+	-0.7
SMILES	FXN GAA850 act	T cell HTS	NR2E3 ag-1	Myeloid diff 2	NR2E3 ag-2
O=C(N=Nc1c(O)[nH]c2ccccc12)Nc1ccccc1	0.2	nt	-106.4	i	nt
CC1(C(=O)Nc2ccc3[nH]ncc3c2)CCN1C(=O)CCc1ccccc1 (stereo not given)	1.2	nt	25.2	i	nt
CC(C)CNC(=O)C(=O)NNC(=O)C1CCCCC1	-0.9	428.5	-8.2	i	2.9
CN(C(=O)COC(=O)C1CSC2(C)CCC(=O)N12)c1ccccc1 (stereo not given)	2.7	289.9	5.1	i	-1.2
Cc1ccccc1NC(=O)/C=C/c1ccc([N+](=O)[O-])s1	-13.3	738.0	84.8*	?	0.3
CN(C)S(=O)(=O)c1cccc(NC(=O)CNc2cccc(S(=O)(=O)N3CCCCC3)c2)c1	-1.1	nt	-7.5	i	nt
COc1cc(NC(=O)c2ccc(C)cc2)ccc1NC(=O)c1cc2ccccc2o1	4.1	231.9	-52.7	+	3.3
COc1ccc(CNC(=O)CC2C[C@H](C(=O)N3CCOCC3)[C@@]3(CCC4CCCC4)c4[nH]c5ccccc5c4CCN3C2=O)cc1OC (stereo not given in full)	-7.4	144.6	7.4	i	nt
COC(=O)C1=C(C)N(CC2CC2)C(=NCc2cccc(C(F)(F)F)c2)N[C@H]1c1ccccc1	-7.0	280.7	-3.5	+	nt
CNc1ccc2c3c(cccc13)C(=O)N(C)C2=O	-1.4	120.4	-32.4	+	-6.5
COc1ccccc1CNCC(O)(c1ccc(Cl)cc1)c1ccc(Cl)cc1	-4.6	672.2	-4.5	+	-0.4
CC1(C(=O)NS(=O)(=O)c2cccc(OC(F)F)c2)CCN1C(=O)c1ccco1 (stereo not given)	1.7	nt	4.5	i	nt
CCN(CC)c1ccc(NC(=O)C2=CC=CN3CCS(=O)(=O)N=C23)cc1	2.0	0.0*	-27.2	i	-8.8
O=C(c1cccc([N+](=O)[O-])c1)N1CCN(c2cccc(Cl)c2)CC1	-1.5	224.8	4.4	+	2.9
COc1ccc(NC(=O)CN(C)S(=O)(=O)c2ccccc2)cc1	1.9	339.0	-4.6	i	-2.7
COc1ccc2oc(C(=O)OCC(=O)Nc3ccc(C)c(S(=O)(=O)N4CCOCC4)c3)c(C)c2c1	3.6	nt	-23.1	i	nt
NC(=O)C1CCN(c2oc(-c3cccs3)nc2S(=O)(=O)c2ccc(Br)cc2)CC1	-0.4	85.0	-14.0	i	nt
COc1cccc(-c2cnc3c(NC=O)cc(-c4cc(OC)c(OC)c(OC)c4)cn23)c1	3.7	nt	23.4	+	nt
c1ccc(Nc2ccnc(Nc3ccccc3)n2)cc1	3.3	109.0	-41.1	?	-5.2
COc1ccccc1Cc1c(-c2ccc(C#N)cc2)nc2c(Cl)cc(C(F)(F)F)cn12	nt	nt	11.7	+	nt
O=C(Cc1ccc(Cl)cc1)OCC(=O)N1CCCCCC1	-0.7	61.2*	-29.8	i	nt
c1ccc(COc2cccc(-c3cc4nc(NCCc5ccncc5)ccn4n3)c2)cc1	3.5	nt	-15.9	i	nt
COc1ccc2nccc(/C=C/c3ccnc4ccc(OC)cc34)c2c1	3.1	395.5	11.4	i	-0.7

Assay outcomes from PubChem.
